Measurements pooled from the literature.
Protocols differ between the studies behind these lines.
EGFR: Epidermal growth factor receptor (EGFR, Homo sapiens, UniProt P00533)
EGFR L858R/T790M: Epidermal growth factor receptor (EGFR, Homo sapiens, UniProt P00533, L858R/T790M)

O=C(CCn1c(=O)ccc2ccccc21)N1CCOCC1
IC50 (EGFR; enzyme activity; inhibitor): 52.7 nM

CCc1c(C)c2ccc(OCC(=O)NN=Cc3ccc([N+](=O)[O-])cc3)cc2oc1=O
IC50 (EGFR; enzyme activity; inhibitor; ATP luminescence): 414 nM

Cc1ncc(CN2CCc3ccccc3C2)c2cc(C(=O)c3ccc4c(c3)OCCO4)oc12
IC50 (EGFR L858R/T790M; enzyme activity; inhibitor; ADP detection): 10.8 nM

C=CC(=O)N1CC[C@@H](Oc2nc(Nc3ccc(N4CCC(N5CCN(C)CC5)CC4)cc3)c(C(N)=O)nc2CC)C1
IC50 (EGFR L858R/T790M; enzyme activity; inhibitor): 1.2 nM

CC(C)=CCc1c(O)c(O)c2oc3c(O)ccc(O)c3c(=O)c2c1CC=C(C)C
Kd (EGFR; binding; SPR): 19000 nM

Cc1c(Cc2ccccc2)c(=O)oc2c(C)c(OCC(=O)NN=Cc3ccc([N+](=O)[O-])cc3)ccc12
IC50 (EGFR; enzyme activity; inhibitor; ATP luminescence): 313 nM

C=CC(=O)Nc1cc(Nc2ncc(C(=O)OC(C)C)c(-c3cn(C)c4ccccc34)n2)c(OC)cc1N(C)CCN(C)C
IC50 (EGFR L858R/T790M; enzyme activity; inhibitor): 0.6 nM

O=C(O)Cc1csc(NC(=O)c2cc3ccccc3[nH]2)n1
IC50 (EGFR; enzyme activity; inhibitor; ELISA): 618 nM

Cc1ccc2c(-c3cc4c(CN5CCN(Cc6ccccn6)CC5)cnc(C)c4o3)cc(=O)oc2c1
IC50 (EGFR L858R/T790M; enzyme activity; inhibitor; ADP detection): 12.4 nM

COC(=O)[C@]12CCC(C)(C)C[C@H]1[C@H]1C(=O)C=C3[C@@]4(C)C=C(C#N)C(=O)C(C)(C)[C@@H]4CC[C@@]3(C)[C@]1(C)CC2
Kd (EGFR L858R/T790M; binding; MST): 1100 nM

COc1ccc2[nH]c(C(=O)Nc3nc(CC(=O)O)cs3)cc2c1
IC50 (EGFR; enzyme activity; inhibitor; ELISA): 1740 nM

Cc1ncc(CN2CCN(Cc3ccccn3)CC2)c2cc(C(=O)c3ccc4c(c3)OCCO4)oc12
IC50 (EGFR L858R/T790M; enzyme activity; inhibitor; ADP detection): 3.23 nM
